{"data": "Assay results collected from several papers", "organism": "Escherichia coli", "observed": "microbial growth", "note": "Lines come from different studies, so protocols differ."}
{"SMILES": "CC(C)Oc1c(NC(=O)c2ccc(NC(=O)[C@H](CC(N)=O)NC(=O)c3ccc(NC(=O)c4ccc(S(C)(=O)=O)cc4)cc3)cc2)ccc(C(=O)Nc2ccc(C(=O)O)cc2)c1O", "strain": "DSM1116", "MIC [µg/mL]": 2}
{"SMILES": "Oc1cccc(-c2nc3ccccc3[nH]2)c1", "method": "broth dilution", "strain": "ATCC25922", "MIC [µg/mL]": 64}
{"SMILES": "N=C(N)c1ccc(OCc2ccc3ccc(COc4ccc(C(=N)N)cc4)cc3c2)cc1", "strain": "BW25113", "time": "20 h", "MIC [µg/mL]": "> 200"}
{"SMILES": "CC(C)Oc1c(NC(=O)c2ccc(NC(=O)[C@H](CC(N)=O)NC(=O)c3ccc(NC(=O)c4ccc(C#N)c(F)c4)cc3)cc2)ccc(C(=O)Nc2ccc(C(=O)O)cc2)c1O", "strain": "DSM1116", "MIC [µg/mL]": 0.25}
{"SMILES": "N=C(N)c1ccccc1OCc1cccc(COc2ccccc2C(=N)N)c1", "strain": "BW25113", "MIC [µg/mL]": "> 200"}
{"SMILES": "CC1(C)S[C@@H]2[C@H](NC(=O)[C@H](N)c3ccccc3)C(=O)N2[C@H]1C(=O)O", "method": "broth dilution", "strain": "ATCC25922", "MIC [µg/mL]": 4}
{"SMILES": "Cc1ccc2nc(-c3ccc(F)cc3)[nH]c2c1", "method": "broth dilution", "strain": "ATCC25922", "MIC [µg/mL]": 64}
{"SMILES": "N=C(N)c1ccc(OCc2ccccc2COc2ccc(C(=N)N)cc2)cc1", "method": "broth dilution", "strain": "ATCC25922", "MIC [µg/mL]": "> 200"}
{"SMILES": "CC(C)Oc1c(NC(=O)c2ccc(NC(=O)[C@H](CC(N)=O)NC(=O)c3ccc(CNC(=O)c4ccc(C#N)cc4)cc3)cc2)ccc(C(=O)Nc2ccc(C(=O)O)cc2)c1O", "strain": "DSM1116", "MIC [µg/mL]": "> 64"}
{"SMILES": "Clc1ccc(-c2nc3ccccc3[nH]2)cc1Cl", "method": "broth dilution", "strain": "ATCC25922", "MIC [µg/mL]": 32}
